# D1 mod: D1 CRE-luciferase signal change, two-sided – cell-based, HEK293 D1, dopamine EC30, D1 allosteric modulator project, primary screen; dopamine EC30 potentiation; actives deviate in either direction; hit rate 5.9% among 58,000; AID 641, 2007; D(1A) dopamine receptor (Homo sapiens), P21728; B-score at 10 µM;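 active = luminescence count or its row- and column-corrected plate score outside the 99.7% band of the plate's sample wells, on either side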
# Target sequence (P21728 whole entry, looked up): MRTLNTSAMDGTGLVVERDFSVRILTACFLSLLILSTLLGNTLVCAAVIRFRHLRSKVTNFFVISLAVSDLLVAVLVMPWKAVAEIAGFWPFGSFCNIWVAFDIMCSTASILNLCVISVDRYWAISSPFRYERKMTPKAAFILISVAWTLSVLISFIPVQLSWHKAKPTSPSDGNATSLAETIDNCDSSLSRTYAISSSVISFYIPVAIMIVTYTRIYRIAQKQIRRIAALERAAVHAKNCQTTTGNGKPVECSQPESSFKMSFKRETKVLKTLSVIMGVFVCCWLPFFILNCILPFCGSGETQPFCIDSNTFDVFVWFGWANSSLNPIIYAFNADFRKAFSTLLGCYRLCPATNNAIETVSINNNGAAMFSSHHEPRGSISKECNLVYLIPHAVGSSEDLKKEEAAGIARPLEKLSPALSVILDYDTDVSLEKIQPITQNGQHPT
# S1P1 ag-PAM: S1P1 agonists and agonism potentiators, primary screen, cell-based, primary and confirmation screens, CRE-bla reporter | S1P1 CRE-bla cells, forskolin, beta-lactamase FRET, potentiator mode; S1P1 agonist co-added at EC20, 2 nM; 100% = saturating reference agonist, 0% = basal | activation, % at 9.5 µM | hit rate 0.57% among 56,000 | AID 449, 2006;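 active = activation above a cutoff set at the mean activation of all tested compounds plus 3 SD, cut at about 54% in these data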;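 also: forskolin at 4 µM as EC80 and the EC20 agonist is SEW2871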
# M1 agonist: M1 muscarinic receptor agonists, primary screen, CHO-M1 cells, Fluo-4 calcium, agonist mode. B-score at 10 µM. Muscarinic acetylcholine receptor M1. AID 626, 2007. Fluo-4 calcium fluorescence; stronger effect = higher value. hit rate 3% among 64,000;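 active = fluorescence rise, raw or as B-score row- and column-corrected plate score, outside the 99.7% band of its plate's samples, either direction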
# S1P3 agonist: human S1P3 receptor agonists, primary screen, cell-based, primary and confirmation, NFAT-BLA reporter; Sphingosine 1-phosphate receptor 3 (Homo sapiens), Q99500; S1P3 NFAT-BLA reporter cells, agonism, FRET ratio; relative to 1 µM S1P, basal subtracted; activation, % at 4.5 µM; hit rate 0.1% among 60,000; AID 373, 2006;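 active = activation above the screen-wide mean plus 3 SD, cut at about 4.5% in these data, passing the limit was not always enough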
#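 Measure – % activation relative to 1 µM S1P (100%), per plate · System – stable CHO line with human S1P3, Gα16, NFAT-BLA reporter · Timing – cells plated overnight, compound 4 h 37 °C, substrate 2 h RT · Technique – fluorescent BLA substrate, ex 405 nm, em 460/535 nm ratio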
# M1 antag: antagonists of rat M1 muscarinic receptor; AID 628, 2007; B-score at 10 µM; hit rate 3.4% among 64,000; Muscarinic acetylcholine receptor M1 (Rattus norvegicus), P08482; CHO-M1 cells, Fluo-4 calcium, ACh EC80 antagonist mode; stronger effect = lower value;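 active = calcium fluorescence response, raw or row-and-column corrected B-score, differing from the plate sample mean either way at a set confidence level, mostly lower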
# Hits are given with their value; – = inactive; · = no result given. Shown are actives, neighbours in structure and some others; about 11% of the full set was active somewhere.
SMILES,D1 mod,S1P1 ag-PAM,M1 agonist,S1P3 agonist,M1 antag
CC1(C)Cc2c(oc3ncn4ncnc4c23)CO1,·,–,–,–,–
CC1CCc2nc(NC(=O)CSc3nc4ccccc4o3)sc2C1 (centres undefined),–,75.9,–,–,–
CSC1=NCCN1C(=O)COc1ccccc1,–,–,–,–,–
CCOC(=O)c1ccc(Nc2ncnc3nc[nH]c23)cc1,-5.87,·,–,·,–
COc1ccc(OC)c(C2=NOC(C(=O)Nc3cccnc3)C2)c1 (centres undefined),–,–,–,–,–
CN(C)c1ccc(C(c2nnnn2CCOC(=O)Nc2ccc(Cl)cc2)N2CCOCC2)cc1 (centres undefined),–,–,–,–,–
CC(C)Oc1cc(O)c2c(=O)c(-c3ccc(O)cc3)coc2c1,–,107,–,–,–
COc1ccccc1NC(=O)Cc1csc(N)n1,–,–,–,–,–
CCOC(=O)c1c(N)sc(C(=O)Nc2ccc3c(c2)OCO3)c1C,-4.37,·,–,–,–
Cc1cc(C(=O)Nc2ccccn2)cs1,-3.77,–,–,–,–
CSc1nc2c(cnn2-c2ccc(C)c(C)c2)c(=O)[nH]1,–,–,–,–,–
CC1CCCN(c2ncnc3c2cnn3-c2ccccc2)C1 (centres undefined),-7.6,–,–,–,–
COc1ccc2c(CC(=O)NCc3ccc4c(c3)OCO4)coc2c1,–,–,–,–,–
CCn1c(Cc2ccc(OC)cc2)nnc1SCC(=O)Nc1cccc(C(=O)OC)c1,–,–,–,–,–
O=C(CSc1nc2ccccc2o1)Nc1ccc(N2CCOCC2)c(Cl)c1,–,118.8,–,–,–
COc1cccc(C(=O)N(Cc2ccc(N(C)C)cc2)C2CCS(=O)(=O)C2)c1 (centres undefined),–,–,–,–,–
CCOC(=O)c1ccc(NC(=O)c2nccnc2C(=O)O)cc1,·,–,–,–,–
Cc1ccccc1-c1nnc(SCc2ccccc2F)o1,–,89.0,–,–,–
Cc1ccc(S(=O)(=O)NC(=O)c2cc(C)n(CCCN3CCOCC3)c2C)cc1,-2.4,–,–,–,–
Cc1cccc(-n2ncc3c(NCCCn4ccnc4)ncnc32)c1,-4.11,–,–,–,–
CC1(C)Oc2ccc3ccc(=O)oc3c2/C(=C/Nc2ccccn2)C1=O,-3.6,·,–,–,–
CC1CCCCC1NC(=O)CSc1nnc(-c2ccccc2)n1N (centres undefined),–,·,–,·,–
CC(NC(=O)c1ccco1)c1ccc2c(c1)OCCO2 (centres undefined),–,–,–,–,–
CCn1ncc(C2=NOC(C(=O)NCc3ccc(OC)cc3)C2)c1C (centres undefined),–,–,–,–,–
COc1ccc(/C=N/n2c(SC)nnc2-c2ccccc2)c(OC)c1OC,–,–,–,–,–
SMILES,D1 mod,S1P1 ag-PAM,M1 agonist,S1P3 agonist,M1 antag
OCCCc1nc2n(n1)C(c1cccs1)C=C(c1ccccc1)N2 (centres undefined),–,–,431,–,-15
COC(=O)CCn1nnc(-c2ccc(C(C)C)cc2)n1,-2.52,–,–,–,–
Cn1c(C(=O)NCCCN2CCN(c3ccccc3F)CC2)cc2c(=O)n(C)c3ccccc3c21,-2.59,–,–,–,–
OC(CN1C2=NCCN2c2ccccc21)c1ccc(Br)cc1 (centres undefined),-5.03,–,–,–,–
CCC(C)n1c(SC(C)C#N)nc2ccccc2c1=O (centres undefined),-4.79,–,–,–,–
CN(C)c1ccc(-c2ccccc2)nn1,·,·,–,·,–
CC1=C(C#N)C(=O)NC(C)(C)C1,–,–,–,–,–
COC(=O)c1cccc(COC(=O)c2ccccc2NC(=O)c2ccco2)c1,–,–,–,–,–
CN1CCN(c2ccc(NC(=O)c3ccccc3Br)cc2)CC1,-4.56,–,–,–,–
COc1ccc(Cl)cc1NC(=O)CSc1nc(N2CCCCC2)nc(N2CCCCC2)n1,·,–,–,–,–
CS(=O)(=O)N(Cc1ccc(C(=O)NCc2ccco2)cc1)c1ccccc1,–,·,–,–,1.87
CC(C)C(O)P(=O)(OCc1ccccc1)c1ccc(N(C)C)cc1 (centres undefined),–,–,–,–,–
CCOC(=O)c1c(C)c(C(=O)Nc2ccc3c(c2)OCO3)c(C)n1C,·,–,–,–,–
O=C(c1cc2c(=O)oc3ccccc3c2s1)N1CCOCC1,-4.59,–,·,–,·
CCN1CCN(c2ncnc3c2cnn3-c2ccc(Cl)cc2)CC1,·,–,–,–,-1.4
CC1(C)Cc2nc(N)c(C(=O)NCCO)cc2CO1,·,–,–,–,6.6
O=C(Cn1nc(-c2ccccc2)ccc1=O)NCCN1CCN(Cc2ccccc2)CC1,-4.97,–,–,–,–
O=c1c2ccccc2nnn1CSc1nnc2sc3ccccc3n12,-7.8,–,–,–,–
O=C(CSc1ncn[nH]1)NCCCc1ccccc1,·,–,·,–,·
CCC(=O)Nc1cc2nn(-c3ccccc3)nc2cc1Cl,-5.39,–,–,–,–
Cc1noc(C)c1COC(=O)CCN1c2ccccc2Sc2ccccc21,–,–,–,–,–
Cc1ccc(-c2csc3nc(C)n(-n4c(C)ccc4C)c(=O)c23)o1,–,–,–,–,–
NC(=O)Cc1c[nH]c2cccc(O)c12,–,–,–,–,–
Cc1noc(C)c1CSc1ccc2ccccc2n1,–,–,–,–,–
CCCC(=O)Nc1nnc(CC(=O)N2CCCC2)s1,–,–,–,–,–
SMILES,D1 mod,S1P1 ag-PAM,M1 agonist,S1P3 agonist,M1 antag
CCC(Sc1nc(C)cc(=O)[nH]1)C(=O)Nc1nc2c(s1)CCCC2 (centres undefined),–,–,–,–,–
Cc1cc(C(=O)CSc2nnc(-c3cccs3)o2)c(C)n1-c1ccccc1,-3.55,100.9,–,–,–
c1ccc(-n2ncc3c(N4CCCCC4)ncnc32)cc1,-6.9,–,–,–,–
O=C(c1ccco1)N1CCN(C(=O)c2cccn3c(=O)c4c5c(sc4nc23)CCCC5)CC1,3.82,–,–,–,–
CCc1nc(SCC(=O)N2CCCc3ccccc32)c2c(=O)n(C)c(=O)n(C)c2n1,–,–,3.5,–,–
CCOC(=O)C(C)(C)C(=O)C(C)(C)C(O)c1ccccn1 (centres undefined),–,–,–,–,–
Cc1ccc(-n2ncc3c(N4CCCC(C)C4)ncnc32)c(C)c1 (centres undefined),–,73,–,–,–
COc1ccc(-n2c(SCC(=O)Nc3nccs3)nc3c(c2=O)SC(C)C3)cc1 (centres undefined),·,–,–,–,0.818
Cc1cc(NC(=O)c2cccc(S(=O)(=O)N3CCCCCC3)c2)n(-c2ccccn2)n1,–,–,–,–,–
